# The entries come from a sample that favours hits as a whole.
# HUVEC inhibit: human endothelial cell proliferation inhibition | viability, % at 10 µM (by protocol) | AID 648 | HUVEC proliferation, CellTiter-Glo luminescence, 72 h; stronger effect = lower value | 86,000 compounds, 1.1% hits;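 active = viability at or below 30%; inactive = viability above 30%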;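 also: 100% = median luminescence of DMSO-only cell control wells on each plate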
# Phagocytosis inh: blocks phagocytosis by macrophages. inhibition, % at 5 µM. J774A.1 macrophage IgG-bead phagocytosis, imaging. 110,000 compounds, 0.07% hits;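 active = inhibition above the mean of the plate negative controls plus 5 SD, cut at about 13% in these data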;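 also: phagocytic index as fraction of beads internalized from green versus red external bead signal; plate controls were DMSO negative control for no effect and cytochalasin-D positive control for full effect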
# bCat KO growth: beta-catenin-lacking colon tumor cell growth suppression | HCT116 beta-catenin knockout viability, CellTiter-Glo, 60 h; stronger effect = lower value | viability, % at 10 µM | 140,000 compounds, 1.5% hits;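 active = viability at or under a set limit, the compound median less 4 SD, cut at about 6% in these data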;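 also: 0% = Hyamine 1622 control at 20 µM and 100% = untreated cell control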
# Fibroblast inh: blocks proliferation of human lung fibroblasts. LL 47 human lung fibroblast viability, ATP luminescence; stronger effect = lower value. viability, % at 10 µM. 85,000 compounds, 1.1% hits;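 active = viability at or below 50% in the single dose screen; inactive = viability above 50%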;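 also: compound exposure lasted 72 h before the ATP readout; 100% = median luminescence of untreated cell-only wells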
#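 Signal: luminescent ATP detection, CellTiter-Glo; assay system: LL 47 human lung fibroblasts; input: 1,150 cells/well; incubation: overnight cell rest, 72 h compound treatment at 37 °C; measure: % viability versus median cells-only luminescence; medium: IMEM growth medium with 15% fetal bovine serum; dosing: compound addition at 0.1% DMSO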
# HCT116 PTEN-null: growth suppressors of cells with PTEN tumor suppressor deletion; 140,000 compounds, 1.2% hits; viability, % at 10 µM; HCT116 PTEN-null viability, CellTiter-Glo, 60 h; stronger effect = lower value;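 active = viability at or below a set limit, 4 SD under the median of all tested compounds, cut at about 3.7% in these data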;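 also: PTEN knockout HCT116 line with beta catenin targeted HCT116 as companion control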
# H69AR growth 86K: growth inhibitors of human H69AR lung tumor cells; 85,000 compounds, 6% hits; H69AR lung tumor viability, ATP luminescence, 72 h; stronger effect = lower value; viability, % at 10 µM;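 active = viability at or below 40%; inactive = viability above 40%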;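 also: multidrug resistant small cell line overexpressing MRP-1 efflux transporter; 100% = mean luminescence of untreated control wells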
# * marks the source's active call; other numbers are inactive results; · = no result given; [ ] = dose if it differs, or a comment.
SMILES,HUVEC inhibit,Phagocytosis inh,bCat KO growth,Fibroblast inh,HCT116 PTEN-null,H69AR growth 86K
O=C(N=C1c2ccccc2CN1c1ccc(F)c(Cl)c1)c1cccnc1Cl,·,-6,79,·,69,·
Cc1nc2c(c(=O)n1CC1CCCO1)c1nc3ccccc3nc1n2Cc1ccc2c(c1)OCO2 (centres undefined),53,·,·,81,·,40*
Cn1c(SCC(=O)N2CCCCCC2)nc2c([nH]c3ccccc32)c1=O,81,-2,85,67,92,38*
COc1ccc(C2c3c(oc4ccccc4c3=O)C(=O)N2c2ccccn2)cc1OC (centres undefined),92,·,·,92,·,26*
Cc1ccc(C=Nc2ccc(N(C)C)cc2)o1,90,-1,5.4*,106,38,68
Nc1cccc2nc3ccccc3cc12,4.2*,·,4.0*,19*,3.2*,9.2*
O=C(Nc1ccc2oc(-c3ccccc3Cl)nc2c1)c1cncc(Br)c1,17*,-2,75,66,66,18*
CCn1c(=N)n(CC(=O)C23CC4CC(CC(C4)C2)C3)c2ccccc21,3.4*,1,60,110,65,29*
Cc1onc(-c2c(F)cccc2Cl)c1C(=O)OCn1nnc2ccccc2c1=O,84,·,91,85,86,68
O=C1/C(=C\c2cccnc2)CCc2ccccc21,·,-3,21,·,11,·
CC1Cc2ccccc2N1C(=O)CSc1nc2c(c(=O)n(C)c(=O)n2C)n1Cc1ccc(F)cc1 (centres undefined),50,·,·,30*,·,11*
CCN1CCN(CC(=O)Nc2sc3c(c2C#N)CCC(C)C3)CC1 (centres undefined),79,0,1.4*,92,1.5*,32*
COc1ccc(NC2=Nc3ccccc3N3C2=Nc2c(c(C)nn2-c2ccc(C)cc2)C3c2cccnc2)cc1 (centres undefined),109,0,60,112,38,103
CN(C)c1ccc(/C=C/c2cc[n+](C)cc2)cc1,96,0,8,101,14,43
COc1cc2c(C(=O)Nc3ccc4c(c3)OCO4)cn(CC(C)C)c(=O)c2cc1OC,91,-2,61,99,63,92
COc1ccc(N=c2oc3c(OC)cccc3cc2C(=O)NCc2ccco2)c(OC)c1,63,0,1.8*,77,4,100
CCOC(=O)c1c(C)nc(C)c(C(=O)OCC)c1-c1ccc(Br)cc1,·,-5,77,·,72,·
CCCCOc1ccc(-c2nnn(CC(=O)NCc3ccco3)n2)cc1,57,4,29,52,31,29*
O=C(Nc1ccc(Cl)cc1)c1cc2nc(-c3ccco3)cc(C(F)(F)F)n2n1,59,0,68,94,72,·
COc1cc2c3nnc(-c4ccc(F)cc4)c-3cn(Cc3ccc(C)cc3)c2cc1OC,38,2,85,68,97,43
Cc1nn2c(Nc3ccc(F)cc3)c3c(nc2c1-c1ccccc1)CCC3,·,-2,93,·,80,·
Cn1c(N)c(C(=O)c2ccc(C#N)cc2)c(=O)n(C)c1=O,·,-6,94,·,90,·
C#CCSc1nnc(-c2ccc(OC)cc2)o1,94,0,17,64,24,19*
CCOC(=O)C1CCCN(Cc2sccc2C)C1 (centres undefined),94,1,95,105,100,91
Cc1nn(-c2cc(N3CCCCC3)ccc2N)c(=O)c2ccccc12,·,·,91,·,96,·
SMILES,HUVEC inhibit,Phagocytosis inh,bCat KO growth,Fibroblast inh,HCT116 PTEN-null,H69AR growth 86K
CCOC(=O)Cn1nnnc1C(CC)N(Cc1cccs1)Cc1cc2cc(C)ccc2[nH]c1=O (centres undefined),86,0,55,101,52,72
C=CCn1c(SCC(=O)NCCOC)nnc1-c1cc2c(s1)CCC(CC)C2 (centres undefined),·,3,96,·,84,·
C=C(CC)C(=O)c1ccc(OCC(=O)O)c(Cl)c1Cl,57,·,72,60,72,12*
COc1cc(C(=O)N2CCN(S(=O)(=O)c3ccc(F)cc3)CC2)cc(OC)c1OC,88,-1,96,100,100,96
CCc1c(C(=O)Nc2ccc(OC)cc2)[nH]c(C)c1C(C)=O,85,-1,60,92,65,26*
CC(Sc1nc(-c2ccc(F)cc2)cs1)C(=O)Nc1ccc(Cl)cn1 (centres undefined),·,-10,83,·,80,·
COc1cc(/C=C(\NC(=O)c2ccccc2)C(=O)Nc2cccc(O)c2)c([N+](=O)[O-])cc1OC,·,1,108,·,107,·
CCOC(=O)C1=C(CSc2nc3ccccc3s2)NC(=O)NC1c1cc(C)ccc1C (centres undefined),·,·,62,·,64,·
Cc1nn2c(-c3cccc(NC(=O)CSc4nc5ccccc5o4)c3)nnc2c2ccccc12,72,0,68,109,61,9.6*
Cc1cc(NCCN2CCOCC2)n2nc(C)c(-c3ccc(Cl)cc3)c2n1,48,8,37,74,28,12*
Cc1oc2c(C)c3oc(=O)c4c(c3cc2c1C)CCCC4,81,-1,66,·,63,14*
Cc1nnc(SCc2ccccc2)nc1/C=C/NOCc1ccc(Cl)cc1Cl,72,-1,92,91,84,2.3*
COc1ccc(OC)c(S(=O)(=O)N(C)CC(=O)N2CCN(c3ccc(F)cc3)CC2)c1,101,2,87,18*,86,95
CC(O)CN1C(=O)C(CC(=O)Nc2ccc(Cl)cc2)SC1=Nc1ccccc1 (centres undefined),66,·,76,92,68,39*
C=CCn1c(SCC(=O)Nc2ccc(-c3nc4ccc(C)cc4s3)cc2)nnc1-c1ccccc1,·,-12,100,·,90,·
O=C(CCN1CCN(CCO)CC1)Nc1ccc(OCc2ccccc2)cc1,89,-1,90,96,90,83
Cc1cc(C)cc(OCc2nc3ncc(Br)cc3[nH]2)c1,38,·,·,14*,·,11*
O=C(C1=NNCC1c1ccc(Cl)cc1)C1CO1 (centres undefined),·,-13,2.2*,·,2.1*,·
Cc1ccc(S(=O)(=O)NC2OC(=O)C(Cl)=C2Cl)cc1 (centres undefined),81,-4,90,97,89,7.0*
CCOc1cccc(C(=O)Nc2cccc(-c3nnc(-c4ccc(C)cc4)o3)c2)c1,17*,0,1.7*,37*,3.1*,·
O=[N+]([O-])c1ccc(Cl)cc1Sc1nc2ccccc2o1,41,·,9,95,9,25*
O=C(NCc1ccc(Cl)cc1)c1cnn2ccccc12,95,·,103,102,97,105
Cn1c(=O)c2c(nc(OCc3ccc4c(c3)OCO4)n2Cc2ccccc2Cl)n(C)c1=O,·,1,101,·,96,·
Cc1ccc(C)c(Cn2c(=O)n(CCCC(=O)NCc3ccco3)c(=O)c3ccccc32)c1,86,-3,38,83,31,36*

# Screening data as filed in PubChem.
